Active and inactive are the calls of the source. The calls are words filed in the database; no cut-off is given here.
Key:
[1] = tested on: CCRF-CEM; assay: Cellular uptake in human CEM cells at 0.3 uM within 14 hrs by FACS analysis; type: ADME, cell-based
In short: (§1)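 CEM cells taken in log phase and resuspended at 0.5×10^6 cells/mL in RPMI with 2% FBS, preincubated 30 min at 37 °C. Fluorescein-labelled conjugate added at 50 nM–1 µM and incubated. Cells harvested at 30 min, 3 h and 14 h, washed in PBS and scored for FITC-positive cells by FACScan, with propidium iodide (1 µg/mL) to exclude dead cells.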

[2] = tested on: CCRF-CEM; assay: Cellular uptake in human CEM cells up to 14 hrs by FACS analysis; type: ADME, cell-based; in short: as §1
[3] = tested on: CCRF-CEM; assay: Cellular uptake in human CEM cells at 0.2 uM within 14 hrs by FACS analysis; type: ADME, cell-based; in short: as §1
[4] = tested on: CCRF-CEM; assay: Cellular uptake in human CEM cells up to 14 hrs by FACS analysis at 4 degC; type: ADME, cell-based; in short: as §1
[5] = tested on: CCRF-CEM; assay: Cellular uptake in human CEM cells at 0.2 uM within 30 mins by FACS analysis; type: ADME, cell-based; settings: 0.5 h; in short: as §1
[6] = Cellular uptake in human Huh7.5 cells at 1 uM after 10 hrs by DAPI/WGA-Rhodamine-staining based confocal microscopic analysis in presence of chloroquine; type: ADME, cell-based; settings: huh-7, 10 h
In short: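 Huh7.5 cells incubated with 1 µM FITC-labelled conjugate, with or without the endosome disruptor chloroquine, for 10 h. Cells then PBS-washed, fixed in 4% paraformaldehyde, stained with WGA-rhodamine (membrane glycoproteins) and DAPI (nuclei), and imaged by confocal microscopy, FITC at 488 nm.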

[7] = tested on: CCRF-CEM; assay: Cellular uptake in human CEM cells at 1 uM after 12 hrs by confocal microscopic analysis; type: ADME, cell-based
In short: (§2)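 CEM cells incubated 12 h with FITC-labelled conjugate (0.5 and 1 µM) or with 1 µM FITC-labelled naked PNA. Cells then washed, nuclei DAPI-stained, and imaged by confocal microscopy with FITC read at 488 nm.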

[8] = tested on: CCRF-CEM; assay: Cellular uptake in human CEM cells at 50 nM to 1 uM by FACS analysis; type: ADME, cell-based; settings: 0.05 µM, TDE = time-dependent effect; in short: as §1
[9] = tested on: CCRF-CEM; assay: Cellular uptake in human CEM cells up to 14 hrs by FACS analysis at 37 degC; type: ADME, cell-based; in short: as §1
[10] = Cytotoxicity against human CEM cells assessed as cell viability at 0.2 to 1 uM by propidium iodide-staining based flow cytometric analysis; settings: CCRF-CEM cells, read-out: Activity
In short: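 CEM cells exposed to labelled conjugate at 0.2–1 µM under uptake-assay conditions. Viability scored by propidium iodide exclusion during flow cytometry.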

[11] = tested on: CCRF-CEM; assay: Cellular uptake in human CEM cells at 0.5 uM after 12 hrs by confocal microscopic analysis; type: ADME, cell-based; in short: as §2
[12] = tested on: Nucleic Acid; assay: Inhibition of HIV1 transactivation response element RNA-mediated LTR expression transfected in human CEM cells coexpressing CMV-Tat at 1 and 2 uM after 24 hrs by luciferase reporter gene assay; type: cell-based; settings: Human immunodeficiency virus 1; CCRF-CEM
In short: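 CEM cells (0.5×10^6/well) transfected with pHIV-1 LTR-Luc (2 µg) and pRL-SV40 (500 ng), with or without pCMV-Tat (2 µg). Conjugates added 2 h later, and cells grown in RPMI/10% FBS at 37 °C. At 24 h, dual-luciferase read-out; firefly normalised to Renilla and expressed as % of untreated cells. Mean ± SEM of two independent experiments.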

Structure (SMILES) | Drug uptake [1] | Drug uptake [2] | Drug uptake [3] | Drug uptake [4] | Drug uptake [5] | Drug uptake [6] | Drug uptake [7] | Drug uptake [8] | Drug uptake [9] | viability at 1 µM [10] | Drug uptake [11] | inhibition [12]
CO[C@H]1O[C@H](CN)[C@@H](OCCCCCC(=O)NCCN(CC(=O)NCCN(CC(=O)NCCN(CC(=O)NCCN(CC(=O)NCCN(CC(=O)NCCN(CC(=O)NCCN(CC(=O)NCCN(CC(=O)NCCN(CC(=O)NCCN(CC(=O)NCCN(CC(=O)NCCN(CC(=O)NCCN(CC(=O)NCCN(CC(=O)NCCN(CC(=O)NCCN(CC(=O)N[C@@H](CCCCNC(=S)Nc2ccc(-c3c4ccc(=O)cc-4oc4cc(O)ccc34)c(C(=O)O)c2)C(N)=O)C(=O)Cn2cc(C)c(=O)[nH]c2=O)C(=O)Cn2ccc(N)nc2=O)C(=O)Cn2cc(C)c(=O)[nH]c2=O)C(=O)Cn2cnc3c(N)ncnc32)C(=O)Cn2cnc3c(=O)[nH]c(N)nc32)C(=O)Cn2cnc3c(N)ncnc32)C(=O)Cn2ccc(N)nc2=O)C(=O)Cn2cc(C)c(=O)[nH]c2=O)C(=O)Cn2ccc(N)nc2=O)C(=O)Cn2cnc3c(=O)[nH]c(N)nc32)C(=O)Cn2cnc3c(=O)[nH]c(N)nc32)C(=O)Cn2cnc3c(N)ncnc32)C(=O)Cn2ccc(N)nc2=O)C(=O)Cn2ccc(N)nc2=O)C(=O)Cn2ccc(N)nc2=O)C(=O)Cn2cc(C)c(=O)[nH]c2=O)[C@H](O)[C@H]1N | 100% | Dose-dependent effect | 85% | Active | 10% | Active | 99% | tde | Active | > 95% | 90% | 
Cc1cn(CC(=O)N(CCNC(=O)CN(CCNC(=O)CN(CCNC(=O)CN(CCNC(=O)CN(CCNC(=O)CN(CCNC(=O)CN(CCNC(=O)CN(CCNC(=O)CN(CCNC(=O)CN(CCNC(=O)CN(CCNC(=O)CN(CCNC(=O)CN(CCNC(=O)CN(CCNC(=O)CN(CCNC(=O)CN(CCN)C(=O)Cn2cc(C)c(=O)[nH]c2=O)C(=O)Cn2ccc(N)nc2=O)C(=O)Cn2ccc(N)nc2=O)C(=O)Cn2ccc(N)nc2=O)C(=O)Cn2cnc3c(N)ncnc32)C(=O)Cn2cnc3c(=O)[nH]c(N)nc32)C(=O)Cn2cnc3c(=O)[nH]c(N)nc32)C(=O)Cn2ccc(N)nc2=O)C(=O)Cn2cc(C)c(=O)[nH]c2=O)C(=O)Cn2ccc(N)nc2=O)C(=O)Cn2cnc3c(N)ncnc32)C(=O)Cn2cnc3c(=O)[nH]c(N)nc32)C(=O)Cn2cnc3c(N)ncnc32)C(=O)Cn2cc(C)c(=O)[nH]c2=O)C(=O)Cn2ccc(N)nc2=O)CC(N)=O)c(=O)[nH]c1=O |  |  |  |  |  |  |  |  |  |  |  | inactive
